# Assay results: ChEMBL document CHEMBL1136891, “1,3-dialkyl-8-N-substituted benzyloxycarbonylamino-9-deazaxanthines as potent adenosine receptor ligands: Design, synthesis, structure-affinity and structure-selectivity relationships” (Bioorg Med Chem, 2009)
# Experiments:
# Adenosine receptor A2a [1] = biological target: T1, Adenosine receptor A2a (Homo sapiens, UniProt P29274); experiment: Displacement of [3H]ZM241385 from human recombinant adenosine A2A receptor expressed in HeLa cells by beta scintillation counter; assay type: cell-based
# [2] = biological target: T2, Adenosine receptor A2b (Homo sapiens) (UniProt P29275); experiment: Displacement of [3H]DPCPX from human recombinant adenosine A2B receptor expressed in HEK293 cells at 1 uM by beta scintillation counter; assay type: cell-based
# T2 sequence (whole entry): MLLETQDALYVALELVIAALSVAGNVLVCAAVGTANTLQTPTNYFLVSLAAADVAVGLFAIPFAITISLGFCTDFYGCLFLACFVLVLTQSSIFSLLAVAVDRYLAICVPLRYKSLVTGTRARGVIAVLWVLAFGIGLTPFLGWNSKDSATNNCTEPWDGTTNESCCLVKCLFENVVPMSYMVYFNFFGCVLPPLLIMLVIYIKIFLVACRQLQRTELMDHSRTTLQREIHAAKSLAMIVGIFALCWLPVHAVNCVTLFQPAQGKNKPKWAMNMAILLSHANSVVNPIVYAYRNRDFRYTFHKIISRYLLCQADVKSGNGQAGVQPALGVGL
# Adenosine receptor A2b [3] = biological target: T3, Adenosine receptor A2b (Homo sapiens, UniProt P29275); experiment: Displacement of [3H]DPCPX from human recombinant adenosine A2B receptor expressed in HEK293 cells by beta scintillation counter; assay type: cell-based
# T3 sequence (P29275 whole entry): T2 sequence (whole entry)
# In short: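 Competition binding on membranes from transfected HEK-293 cells expressing hA2B, using 35 nM [3H]DPCPX. Non-specific binding was defined with NECA. Incubation was 30 min at 25 °C, followed by filtration and scintillation counting. Ki values are means of two independent experiments in duplicate.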
# Homo sapiens = species: Homo sapiens; experiment: Selectivity index, ratio of Ki for human recombinant adenosine A2A receptor to Ki for human recombinant adenosine A2B receptor
# In short: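 Competition binding on membranes at 25 °C for 30 min, then filtration and beta scintillation counting. hA2A: transfected HeLa cells, 3 nM [3H]ZM241385, non-specific binding with 50 µM NECA. hA2B: transfected HEK-293 cells, 35 nM [3H]DPCPX, non-specific binding with 400 µM NECA. Ki values are means of two independent duplicate experiments. SI = Ki hA2A / Ki hA2B.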
# Adenosine receptor A1 = biological target: T4, Adenosine receptor A1 (Homo sapiens, UniProt P30542); experiment: Displacement of [3H]DPCPX from human recombinant adenosine A1 receptor expressed in CHO cells by beta scintillation counter; assay type: cell-based
# T4 sequence (P30542 whole entry): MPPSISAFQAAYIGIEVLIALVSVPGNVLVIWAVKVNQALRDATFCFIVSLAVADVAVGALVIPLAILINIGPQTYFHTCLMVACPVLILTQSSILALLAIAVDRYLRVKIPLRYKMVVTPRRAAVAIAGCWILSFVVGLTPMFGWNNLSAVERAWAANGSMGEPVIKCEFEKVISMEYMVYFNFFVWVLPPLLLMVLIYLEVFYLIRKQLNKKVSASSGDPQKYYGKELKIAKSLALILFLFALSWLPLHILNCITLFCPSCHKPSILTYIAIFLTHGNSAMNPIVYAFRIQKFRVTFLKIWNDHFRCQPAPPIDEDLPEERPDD
# In short: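 Membranes from CHO cells expressing hA1, labelled with 2 nM [3H]DPCPX. Non-specific binding was defined with excess (R)-PIA. Incubated 25 °C for 60 min, then filtered and counted. Ki values are means of two independent experiments with duplicate points.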
# Adenosine receptor A3 = biological target: T5, Adenosine receptor A3 (Homo sapiens, UniProt P0DMS8); experiment: Displacement of [3H]NECA from human recombinant adenosine A3 receptor expressed in HeLa cells by beta scintillation counter; assay type: cell-based
# T5 sequence (P0DMS8 whole entry): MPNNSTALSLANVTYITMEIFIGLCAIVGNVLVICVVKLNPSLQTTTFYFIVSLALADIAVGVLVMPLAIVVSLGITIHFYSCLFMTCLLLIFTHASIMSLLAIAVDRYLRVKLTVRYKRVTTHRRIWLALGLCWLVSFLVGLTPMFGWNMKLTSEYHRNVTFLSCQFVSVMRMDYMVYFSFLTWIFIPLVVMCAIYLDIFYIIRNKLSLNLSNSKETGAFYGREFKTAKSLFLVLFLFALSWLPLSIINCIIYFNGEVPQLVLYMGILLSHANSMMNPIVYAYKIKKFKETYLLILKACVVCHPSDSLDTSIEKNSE
# In short: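 HeLa-hA3 membranes labelled with 30 nM [3H]NECA. Non-specific binding was defined with (R)-PIA. Incubation was 180 min at 25 °C, then filtration and scintillation counting. Ki values are means of two independent experiments with duplicate points.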
# [4] = Solubility in water; assay type: physicochemical
# In short: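 Compound stock at 1 mg/ml in DMSO, added in small portions (typically 14 additions) to 50 mM Tris/HCl pH 7.4 at room temperature, keeping final DMSO below 5%. Precipitation was detected as light-scattering absorbance at 600–820 nm. The solubility limit was taken from a bilinear fit of absorbance versus DMSO added. Mean ± SEM of two assays.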
# Adenosine receptor A2a [5] = biological target: Adenosine receptor A2a (Rattus norvegicus, UniProt P30543); experiment: Antagonist activity at adenosine A2A receptor in Wistar-Kyoto rat aorta assessed as inhibition of phenylephrine-induced contraction treated 30 mins before phenylephrine challenge measured after 60 mins
# Adenosine receptor A2b [6] = biological target: T6, Adenosine receptor A2b (Rattus norvegicus, UniProt P29276); experiment: Antagonist activity at adenosine A2B receptor in Wistar-Kyoto rat colon assessed as inhibition of NECA-induced relaxation after 30 mins; settings: read-out: pA2 (converted)
# T6 sequence (P29276 whole entry): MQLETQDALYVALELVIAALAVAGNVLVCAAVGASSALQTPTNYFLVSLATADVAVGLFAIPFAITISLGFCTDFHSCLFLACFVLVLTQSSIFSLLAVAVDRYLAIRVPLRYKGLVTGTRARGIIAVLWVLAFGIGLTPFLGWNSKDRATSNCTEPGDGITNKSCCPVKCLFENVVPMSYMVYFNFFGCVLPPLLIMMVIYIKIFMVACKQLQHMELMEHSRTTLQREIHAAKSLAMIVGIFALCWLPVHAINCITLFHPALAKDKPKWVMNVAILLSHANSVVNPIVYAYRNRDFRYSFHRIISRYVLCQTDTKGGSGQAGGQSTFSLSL
# Adenosine receptor A2a [7] = biological target: T1, Adenosine receptor A2a; experiment: Displacement of [3H]ZM241385 from human recombinant adenosine A2A receptor expressed in HeLa cells at 1 uM by beta scintillation counter
# T1 sequence (P29274 whole entry): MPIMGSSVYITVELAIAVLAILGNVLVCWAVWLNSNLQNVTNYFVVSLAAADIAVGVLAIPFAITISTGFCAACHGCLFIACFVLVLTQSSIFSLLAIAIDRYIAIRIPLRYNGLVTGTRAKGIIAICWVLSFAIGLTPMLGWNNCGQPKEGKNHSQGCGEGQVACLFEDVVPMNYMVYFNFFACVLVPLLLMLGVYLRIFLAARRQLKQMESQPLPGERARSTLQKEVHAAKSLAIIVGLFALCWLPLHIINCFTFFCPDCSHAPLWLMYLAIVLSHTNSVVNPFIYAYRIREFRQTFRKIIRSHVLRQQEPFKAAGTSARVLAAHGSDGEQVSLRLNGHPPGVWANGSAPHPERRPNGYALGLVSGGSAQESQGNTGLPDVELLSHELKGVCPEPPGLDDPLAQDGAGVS
# Sequence of Adenosine receptor A2a (Rattus norvegicus, UniProt P30543) (P30543 whole entry): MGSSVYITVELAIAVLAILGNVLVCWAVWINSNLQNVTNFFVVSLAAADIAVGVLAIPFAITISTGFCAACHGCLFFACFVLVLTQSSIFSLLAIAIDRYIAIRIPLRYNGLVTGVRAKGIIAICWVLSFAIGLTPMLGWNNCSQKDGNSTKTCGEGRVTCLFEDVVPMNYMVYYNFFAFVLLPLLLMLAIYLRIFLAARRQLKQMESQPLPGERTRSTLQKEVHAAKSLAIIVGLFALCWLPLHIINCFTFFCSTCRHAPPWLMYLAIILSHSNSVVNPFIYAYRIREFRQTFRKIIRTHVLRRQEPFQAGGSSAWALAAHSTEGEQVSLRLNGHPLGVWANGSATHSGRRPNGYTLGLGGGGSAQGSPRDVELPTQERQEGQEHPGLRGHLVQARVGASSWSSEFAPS
Ki (Adenosine receptor A2a [1]) [nM],inhibition [2] [%],Ki (Adenosine receptor A2b [3]) [nM],Ratio Ki (Homo sapiens),Ki (Adenosine receptor A1) [nM],Ki (Adenosine receptor A3) [nM],inhibition (Adenosine receptor A2a [7]) [%],Structure (SMILES),solubility [4] [µg/mL],Kb (Adenosine receptor A2a [5]) [nM],Kb (Adenosine receptor A2b [6]) [nM]
447,46,–,–,–,–,–,CCCn1c(=O)c2[nH]c(-c3ccc(COC(=O)N4CCN(c5ccccc5)CC4)cc3)cc2n(CCC)c1=O,–,–,–
118,–,2,59,0.4,71,–,CCCn1c(=O)c2[nH]c(-c3ccc(COC(=O)Nc4ccc(F)cc4)cc3)cc2n(CCC)c1=O,–,–,–
2240,–,602,3.7,–,–,–,CCCn1c(=O)c2[nH]c(-c3ccc(COC(=O)Nc4cccs4)cc3)cc2n(CCC)c1=O,–,–,–
490,–,81.3,6,–,–,–,Cn1c(=O)c2[nH]c(-c3ccc(COC(=O)Nc4ccccn4)cc3)cc2n(C)c1=O,–,–,–
43.7,–,2.1,20.4,–,–,–,Cn1c(=O)c2[nH]c(-c3ccc(COC(=O)N4CCc5ccccc5C4)cc3)cc2n(C)c1=O,–,–,–
50.1,–,42.7,1.2,–,–,–,CCCn1c(=O)c2[nH]c(-c3ccc(COC(=O)N4CCN(c5ccc(F)cc5)CC4)cc3)cc2n(CCC)c1=O,–,–,–
35.5,–,7.8,4.6,–,–,–,CCCn1c(=O)c2[nH]c(-c3ccc(COC(=O)Nc4cnccn4)cc3)cc2n(CCC)c1=O,–,–,–
34.7,–,2.8,12.6,2.2,275,–,Cn1c(=O)c2[nH]c(-c3ccc(COC(=O)Nc4ccccc4)cc3)cc2n(C)c1=O,–,–,–
–,–,13.8,–,–,–,15,CCCn1c(=O)c2[nH]c(-c3ccc(COC(=O)Nc4ccccc4)cc3)cc2n(C)c1=O,–,–,–
72.4,–,9.5,7.6,17.8,871,–,Cn1c(=O)c2[nH]c(-c3ccc(COC(=O)Nc4ccc(F)cc4)cc3)cc2n(C)c1=O,–,–,–
132,–,11.5,11.5,–,–,–,Cn1c(=O)c2[nH]c(-c3ccc(COC(=O)N4CCN(c5ccccc5)CC4)cc3)cc2n(C)c1=O,–,–,–
1000,–,16.2,61.6,–,–,–,Cn1c(=O)c2[nH]c(-c3ccc(COC(=O)NCc4ccccc4)cc3)cc2n(C)c1=O,–,–,–
3310,–,501,6.6,–,–,–,CCCn1c(=O)c2[nH]c(-c3ccc(COC(=O)Nc4ccsc4)cc3)cc2n(CCC)c1=O,–,–,–
28.8,–,7.1,4.1,20.4,331,–,CCCn1c(=O)c2[nH]c(-c3ccc(COC(=O)Nc4ccccc4)cc3)cc2n(CCC)c1=O,27,–,–
15.1,–,1,15.1,–,–,–,Cn1c(=O)c2[nH]c(-c3ccc(COC(=O)Nc4cccs4)cc3)cc2n(C)c1=O,–,–,–

Structure (SMILES),Ki (Adenosine receptor A2a [1]) [nM],inhibition [2] [%],Ki (Adenosine receptor A2b [3]) [nM],Ratio Ki (Homo sapiens),Ki (Adenosine receptor A1) [nM],Ki (Adenosine receptor A3) [nM],inhibition (Adenosine receptor A2a [7]) [%],solubility [4] [µg/mL],Kb (Adenosine receptor A2a [5]) [nM],Kb (Adenosine receptor A2b [6]) [nM]
Cn1c(=O)c2[nH]c(-c3ccc(COC(=O)Nc4ccsc4)cc3)cc2n(C)c1=O,10.5,–,0.8,12.6,10,363,–,21.5,28.2,2.19
CCCn1c(=O)c2[nH]c(-c3ccc(COC(=O)Nc4ccon4)cc3)cc2n(CCC)c1=O,21.9,–,1.7,12.9,–,–,–,–,–,–
CCCn1c(=O)c2[nH]c(-c3ccc(COC(=O)N4CCN(c5cccc(Cl)c5)CC4)cc3)cc2n(CCC)c1=O,28.2,–,24,1.2,–,–,–,–,–,–
Cn1c(=O)c2[nH]c(-c3ccc(COC(=O)Nc4ccco4)cc3)cc2n(C)c1=O,18.2,–,3.2,5.6,–,–,–,–,–,–
CCCn1c(=O)c2[nH]c(-c3ccc(COC(=O)Nc4cc[nH]n4)cc3)cc2n(CCC)c1=O,10,–,5.9,1.7,–,–,–,–,–,–
